Assay results collected from several papers.
Each line is one published result; the experiments were not run side by side.
OPRM1: Mu-type opioid receptor (OPRM1, Homo sapiens, UniProt P35372)
BRD4 BD1: Bromodomain-containing protein 4, BD1 (BRD4, Homo sapiens, UniProt O60885)
Slc6a4: Sodium-dependent serotonin transporter (Slc6a4, Rattus norvegicus, UniProt P31652)
HTR1D: 5-hydroxytryptamine receptor 1D (HTR1D, Homo sapiens, UniProt P28221)
CYP2A6: Cytochrome P450 2A6 (CYP2A6, Homo sapiens, UniProt P11509)

| SMILES | target | test | conditions | measurement | result |
| --- | --- | --- | --- | --- | --- |
| Cc1cnc(-c2ccc(-c3ccc(NC(=O)Nc4c(F)cc(F)cc4F)cc3F)c3c2C(=O)NC3)[nH]1 | Tyrosine-protein kinase Yes (YES1, Homo sapiens, UniProt P07947) | binding, competition with immobilised ligand | – | Kd | 0.31 µM |
| CCCCN1CCC(COC(=O)c2ccc(N)c(OCF)c2)CC1 | OPRM1 | cell-free assay, radioligand | – | Ki | > 10 µM |
| Cc1cc2c(NC(=O)c3cccc(C(=O)O)c3)cccc2nn1 | BRD4 BD1 | binding, competition with immobilised ligand | – | Kd | 41 µM |
| CN(C)CCN(Cc1ccccc1)Cc1c(F)cccc1Cl | Slc6a4 | ligand displacement, radioligand | – | Ki | 0.212 µM |
| O[C@H]1[C@H](n2cnc3c(NC(C4CCCCC4)C4CCCCC4)nc(Cl)nc32)[C@H]2C[C@@]2(CF)[C@H]1O | HTR1D | cell-free assay, radioligand | – | Ki | 1.99 µM |
| C#Cc1cccc2oc(-c3ccccc3)cc(=O)c12 | CYP2A6 | enzyme activity, inhibitor | 6 min, pH 7.6 | Ki | > 25 µM |
| CN(C)c1ccc(C(CNC(=O)c2ccc(Br)cc2)N(C)C)cc1 (stereo not shown) | Slc6a4 | ligand displacement, radioligand | – | Ki | 0.305 µM |
| Cc1occc(=S)c1O | Carbonic anhydrase 15 (Mus musculus, UniProt Q99N23) | enzyme activity, inhibitor, stopped-flow | – | Ki | 3.1 µM |
| O=C1c2ccccc2CCN1CCCCN1CCN(c2cccc(Cl)c2Cl)CC1 | HTR1D | ligand displacement, radioligand | – | Ki | > 10 µM |
| C#Cc1ccc(-c2cc(=O)c3ccccc3o2)cc1 | CYP2A6 | enzyme activity, inhibitor | 6 min, pH 7.6 | Ki | > 25 µM |
| Cc1cc(N)nc(CCc2cccc([C@@H](N)Cc3cc(C)cc(N)n3)c2)c1 | Nitric oxide synthase 1 (Nos1, Rattus norvegicus, UniProt P29476) | enzyme activity, inhibitor | – | Ki | ~0.1 µM |
| C#Cc1ccc2oc(-c3ccccc3)cc(=O)c2c1 | CYP2A6 | enzyme activity, inhibitor | 6 min, pH 7.6 | Ki | > 25 µM |
| Oc1ccc(-c2nc(-c3ccncc3)c(-c3ccc(F)cc3)[nH]2)cc1 | BRD4 BD1 | binding, ITC | – | Kd | 3.42 µM |
| CC1=CC(=O)CC(C)(C)[C@@]1(O)/C=C/C(C)=C\C(=O)O | PYL1 (Arabidopsis thaliana, UniProt Q8VZS8) | binding, MST | – | Kd | 63.7 µM |
| C#Cc1ccc2c(=O)cc(-c3ccccc3)oc2c1 | CYP2A6 | enzyme activity, inhibitor | 6 min, pH 7.6 | Ki | > 25 µM |
| Cc1c(C(=O)NN2CCOCC2)nn(-c2ccc(Cl)cc2Cl)c1-c1ccc(I)cc1 | OPRM1 | ligand displacement, radioligand | cell membranes | Ki | 2.14 µM |
